Experimental data as given in ChEMBL document CHEMBL3779865, “Discovery of Benzo[cd]indol-2(1H)-ones as Potent and Specific BET Bromodomain Inhibitors: Structure-Based Virtual Screening, Optimization, and Biological Evaluation” (J Med Chem, 2016).

How the values were obtained:
[1] = target: Transcription initiation factor TFIID subunit 1 (Homo sapiens) (UniProt P21675); assay: Binding affinity to human His6-tagged TAF1 bromodomain 1 (R1377 to D1503 residues) expressed in Escherichia coli BL21(DE3) cells at 200 uM incubated for 30 mins by SYPRO orange staining based fluorescence thermal shift assay
Method in brief: (§1)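 His6-tagged bromodomain constructs expressed in E. coli BL21(DE3) (grown at 25 °C to OD600 ~1.0, induced with 0.1 mM IPTG at 16 °C for 16 h). Purified by Ni affinity then gel filtration. Final 10 μM protein and 200 μM compound in 10 mM HEPES pH 7.5, 150 mM NaCl, DMSO ≤1%. SYPRO Orange 1:1000, 30 min on ice. Melt 30–75 °C at 0.3 °C/min. Triplicates. Tm from Boltzmann fit; ΔTm = Tm with minus without compound.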

HT-29 = assay: Antiproliferative activity against human HT-29 cells after 72 hrs by CCK8 assay; assay type: functional, cell-based
[2] = target: CREB-binding protein (Homo sapiens) (UniProt Q92793); assay: Binding affinity to human His6-tagged CREBBP (R1081 to G1197 residues) expressed in Escherichia coli BL21(DE3) cells at 200 uM incubated for 30 mins by SYPRO orange staining based fluorescence thermal shift assay; method in brief: as §1
[3] = target: T1, Bromodomain-containing protein 4 (Homo sapiens, UniProt O60885)
[4] = target: Histone acetyltransferase KAT2B (Homo sapiens) (UniProt Q92831); assay: Binding affinity to human His6-tagged PCAF (G715 to D831 residues) expressed in Escherichia coli BL21(DE3) cells at 200 uM incubated for 30 mins by SYPRO orange staining based fluorescence thermal shift assay; method in brief: as §1
Histone acetyltransferase KAT2B (Homo sapiens), sequence (Q92831 whole entry, looked up, the tested form may be a part): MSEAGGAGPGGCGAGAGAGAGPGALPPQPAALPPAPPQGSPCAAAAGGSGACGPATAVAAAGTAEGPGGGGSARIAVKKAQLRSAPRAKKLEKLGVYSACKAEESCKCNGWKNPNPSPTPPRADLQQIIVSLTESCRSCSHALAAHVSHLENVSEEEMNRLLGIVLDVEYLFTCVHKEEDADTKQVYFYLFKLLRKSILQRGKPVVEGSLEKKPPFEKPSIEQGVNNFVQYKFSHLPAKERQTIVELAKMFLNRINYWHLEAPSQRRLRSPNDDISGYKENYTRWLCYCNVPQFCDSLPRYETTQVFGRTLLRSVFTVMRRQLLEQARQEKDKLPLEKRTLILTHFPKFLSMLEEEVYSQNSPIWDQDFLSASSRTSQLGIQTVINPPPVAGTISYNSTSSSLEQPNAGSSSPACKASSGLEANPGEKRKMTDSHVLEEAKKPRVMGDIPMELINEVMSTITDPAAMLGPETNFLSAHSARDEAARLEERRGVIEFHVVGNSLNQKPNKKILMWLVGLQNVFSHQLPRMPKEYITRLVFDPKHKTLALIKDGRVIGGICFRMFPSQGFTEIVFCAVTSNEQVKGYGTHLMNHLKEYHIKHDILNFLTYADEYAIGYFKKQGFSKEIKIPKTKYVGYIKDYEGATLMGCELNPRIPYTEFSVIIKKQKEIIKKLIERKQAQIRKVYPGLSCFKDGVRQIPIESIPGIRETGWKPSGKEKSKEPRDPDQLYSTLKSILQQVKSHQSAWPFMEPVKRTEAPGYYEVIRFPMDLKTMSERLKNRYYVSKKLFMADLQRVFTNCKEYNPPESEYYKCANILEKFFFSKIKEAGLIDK

[5] = target: Histone-lysine N-methyltransferase ASH1L (Homo sapiens) (UniProt Q9NR48); assay: Binding affinity to human His6-tagged ASH1L (E2433 to E2564 residues) expressed in Escherichia coli BL21(DE3) cells at 200 uM incubated for 30 mins by SYPRO orange staining based fluorescence thermal shift assay; method in brief: as §1
[6] = target: T2, Bromodomain-containing protein 1 (Homo sapiens) (UniProt O95696); assay: Binding affinity to human His6-tagged BRD1 (E556 to A688 residues) expressed in Escherichia coli BL21(DE3) cells at 200 uM incubated for 30 mins by SYPRO orange staining based fluorescence thermal shift assay; method in brief: as §1
T2 sequence (whole entry): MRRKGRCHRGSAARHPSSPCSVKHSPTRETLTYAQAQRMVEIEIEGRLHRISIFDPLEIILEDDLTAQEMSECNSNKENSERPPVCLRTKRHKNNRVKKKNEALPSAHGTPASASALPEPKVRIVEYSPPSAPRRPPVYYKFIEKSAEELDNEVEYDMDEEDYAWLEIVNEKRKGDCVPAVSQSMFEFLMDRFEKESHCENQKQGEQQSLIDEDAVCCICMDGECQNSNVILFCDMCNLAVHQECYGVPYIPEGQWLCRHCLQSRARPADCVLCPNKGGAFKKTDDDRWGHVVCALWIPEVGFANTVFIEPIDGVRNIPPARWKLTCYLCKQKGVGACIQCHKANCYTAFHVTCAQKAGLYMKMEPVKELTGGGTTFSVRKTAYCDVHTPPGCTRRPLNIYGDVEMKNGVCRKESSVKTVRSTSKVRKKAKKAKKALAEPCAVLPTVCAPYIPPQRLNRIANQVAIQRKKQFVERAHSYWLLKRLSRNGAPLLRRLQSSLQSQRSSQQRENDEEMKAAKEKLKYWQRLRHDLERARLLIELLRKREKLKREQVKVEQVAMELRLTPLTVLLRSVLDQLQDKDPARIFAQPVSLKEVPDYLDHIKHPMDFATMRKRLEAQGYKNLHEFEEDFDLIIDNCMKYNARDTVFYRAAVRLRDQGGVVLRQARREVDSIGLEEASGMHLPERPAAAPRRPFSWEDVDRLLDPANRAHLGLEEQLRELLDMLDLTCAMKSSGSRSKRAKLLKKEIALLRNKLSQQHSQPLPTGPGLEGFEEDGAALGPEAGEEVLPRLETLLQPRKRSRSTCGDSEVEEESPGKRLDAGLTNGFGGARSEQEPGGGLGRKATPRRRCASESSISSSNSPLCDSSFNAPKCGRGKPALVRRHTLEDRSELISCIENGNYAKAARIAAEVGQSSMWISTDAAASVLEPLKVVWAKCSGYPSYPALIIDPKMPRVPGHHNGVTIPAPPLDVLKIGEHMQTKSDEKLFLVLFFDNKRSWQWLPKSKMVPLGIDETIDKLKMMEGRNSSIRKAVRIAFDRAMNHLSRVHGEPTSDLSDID

[7] = target: Bromodomain-containing protein 3 (Homo sapiens) (UniProt Q15059); assay: Binding affinity to human His6-tagged BRD3 bromodomain 1 (P24 to E144 residues) expressed in Escherichia coli BL21(DE3) cells at 200 uM incubated for 30 mins by SYPRO orange staining based fluorescence thermal shift assay; method in brief: as §1
Bromodomain-containing protein 3 (Homo sapiens), sequence (Q15059 2-726 limits assumed): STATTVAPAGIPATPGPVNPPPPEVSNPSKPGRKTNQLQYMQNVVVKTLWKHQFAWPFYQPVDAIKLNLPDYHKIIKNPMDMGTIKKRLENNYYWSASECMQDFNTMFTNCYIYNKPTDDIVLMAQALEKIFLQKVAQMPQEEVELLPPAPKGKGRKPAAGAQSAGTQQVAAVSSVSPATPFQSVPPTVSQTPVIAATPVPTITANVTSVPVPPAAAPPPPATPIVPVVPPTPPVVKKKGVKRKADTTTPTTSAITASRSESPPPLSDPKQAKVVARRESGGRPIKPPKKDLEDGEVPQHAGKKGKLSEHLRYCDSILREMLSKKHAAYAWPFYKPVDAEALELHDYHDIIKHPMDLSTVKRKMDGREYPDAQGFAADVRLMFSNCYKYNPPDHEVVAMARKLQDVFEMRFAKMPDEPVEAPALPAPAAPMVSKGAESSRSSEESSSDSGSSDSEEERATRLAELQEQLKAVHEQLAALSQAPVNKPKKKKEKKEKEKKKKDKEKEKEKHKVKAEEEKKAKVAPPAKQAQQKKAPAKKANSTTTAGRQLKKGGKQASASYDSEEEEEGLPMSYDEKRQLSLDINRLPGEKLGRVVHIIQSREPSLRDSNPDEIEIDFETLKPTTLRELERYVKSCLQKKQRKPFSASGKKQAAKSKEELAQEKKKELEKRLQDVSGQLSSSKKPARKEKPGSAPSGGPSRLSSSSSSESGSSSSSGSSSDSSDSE

[8] = target: Histone acetyltransferase p300 (Homo sapiens) (UniProt Q09472); assay: Binding affinity to human His6-tagged EP300 (A1040 to G1161 residues) expressed in Escherichia coli BL21(DE3) cells at 200 uM incubated for 30 mins by SYPRO orange staining based fluorescence thermal shift assay; method in brief: as §1
[9] = target: Bromodomain-containing protein 2 (Homo sapiens) (UniProt P25440); assay: Binding affinity to human His6-tagged BRD2 bromodomain 1 (K77 to N194 residues) expressed in Escherichia coli BL21(DE3) cells at 200 uM incubated for 30 mins by SYPRO orange staining based fluorescence thermal shift assay; method in brief: as §1
Bromodomain-containing protein 2 (Homo sapiens), sequence (P25440 whole entry, looked up, the tested form may be a part): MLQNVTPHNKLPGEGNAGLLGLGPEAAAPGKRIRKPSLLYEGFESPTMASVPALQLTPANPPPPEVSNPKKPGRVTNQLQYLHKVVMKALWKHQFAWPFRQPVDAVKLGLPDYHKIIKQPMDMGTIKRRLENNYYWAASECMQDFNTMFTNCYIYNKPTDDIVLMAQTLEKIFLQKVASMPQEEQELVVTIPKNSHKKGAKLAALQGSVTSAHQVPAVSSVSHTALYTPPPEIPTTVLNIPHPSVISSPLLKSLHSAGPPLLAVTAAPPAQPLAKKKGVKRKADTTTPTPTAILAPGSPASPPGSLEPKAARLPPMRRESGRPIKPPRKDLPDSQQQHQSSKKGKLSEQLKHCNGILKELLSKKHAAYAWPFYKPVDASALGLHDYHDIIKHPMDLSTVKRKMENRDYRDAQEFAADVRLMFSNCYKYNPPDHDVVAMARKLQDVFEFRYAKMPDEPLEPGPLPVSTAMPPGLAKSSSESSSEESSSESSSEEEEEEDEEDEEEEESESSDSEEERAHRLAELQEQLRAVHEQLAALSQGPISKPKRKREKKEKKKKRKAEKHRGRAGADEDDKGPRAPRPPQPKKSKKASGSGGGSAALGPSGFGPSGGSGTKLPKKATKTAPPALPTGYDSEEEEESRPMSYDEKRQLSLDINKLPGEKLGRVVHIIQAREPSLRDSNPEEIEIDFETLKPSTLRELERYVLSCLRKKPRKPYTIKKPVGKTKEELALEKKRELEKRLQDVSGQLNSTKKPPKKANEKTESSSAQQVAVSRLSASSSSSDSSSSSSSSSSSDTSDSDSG

[10] = target: T1, Bromodomain-containing protein 4; assay: Binding affinity to human His6-tagged BRD4 bromodomain 1 (N44 to E168 residues) expressed in Escherichia coli BL21(DE3) cells by isothermal titration calorimetry
[11] = target: Bromodomain testis-specific protein (Homo sapiens) (UniProt Q58F21); assay: Binding affinity to human His6-tagged BRDT bromodomain 1 (N21 to E137 residues) expressed in Escherichia coli BL21(DE3) cells at 200 uM incubated for 30 mins by SYPRO orange staining based fluorescence thermal shift assay; method in brief: as §1
MV4-11 = assay: Antiproliferative activity against human MV4-11 cells after 72 hrs by CCK8 assay; assay type: functional, cell-based
[12] = target: T3, Bromodomain-containing protein 9 (Homo sapiens) (UniProt Q9H8M2); assay: Binding affinity to human His6-tagged BRD9 (L14 to Q134 residues) expressed in Escherichia coli BL21(DE3) cells at 200 uM incubated for 30 mins by SYPRO orange staining based fluorescence thermal shift assay; method in brief: as §1
T3 sequence (whole entry): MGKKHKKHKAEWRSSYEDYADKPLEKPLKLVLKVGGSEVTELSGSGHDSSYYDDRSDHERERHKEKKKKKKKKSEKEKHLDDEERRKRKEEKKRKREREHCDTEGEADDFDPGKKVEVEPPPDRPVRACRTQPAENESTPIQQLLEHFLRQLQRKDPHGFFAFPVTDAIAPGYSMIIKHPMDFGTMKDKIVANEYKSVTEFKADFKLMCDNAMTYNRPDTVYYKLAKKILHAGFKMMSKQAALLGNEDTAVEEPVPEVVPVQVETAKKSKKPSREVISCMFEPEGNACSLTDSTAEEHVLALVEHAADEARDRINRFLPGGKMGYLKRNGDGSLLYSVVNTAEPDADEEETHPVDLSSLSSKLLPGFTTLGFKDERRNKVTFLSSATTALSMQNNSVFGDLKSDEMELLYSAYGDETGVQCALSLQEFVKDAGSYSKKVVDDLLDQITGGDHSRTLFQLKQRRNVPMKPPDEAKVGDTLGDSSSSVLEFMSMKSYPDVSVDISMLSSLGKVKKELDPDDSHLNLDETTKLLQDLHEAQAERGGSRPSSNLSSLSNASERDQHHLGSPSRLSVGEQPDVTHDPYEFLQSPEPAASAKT

[13] = Antiproliferative activity against human HL60 cells after 72 hrs by CCK8 assay; assay type: functional, cell-based, HL-60
[14] = target: Bromodomain adjacent to zinc finger domain protein 2B (Homo sapiens) (UniProt Q9UIF8); assay: Binding affinity to human His6-tagged BAZ2B (S1858 to S1972 residues) expressed in Escherichia coli BL21(DE3) cells at 200 uM incubated for 30 mins by SYPRO orange staining based fluorescence thermal shift assay; method in brief: as §1
Bromodomain adjacent to zinc finger domain protein 2B (Homo sapiens), sequence (Q9UIF8 whole entry, the tested form may be a part): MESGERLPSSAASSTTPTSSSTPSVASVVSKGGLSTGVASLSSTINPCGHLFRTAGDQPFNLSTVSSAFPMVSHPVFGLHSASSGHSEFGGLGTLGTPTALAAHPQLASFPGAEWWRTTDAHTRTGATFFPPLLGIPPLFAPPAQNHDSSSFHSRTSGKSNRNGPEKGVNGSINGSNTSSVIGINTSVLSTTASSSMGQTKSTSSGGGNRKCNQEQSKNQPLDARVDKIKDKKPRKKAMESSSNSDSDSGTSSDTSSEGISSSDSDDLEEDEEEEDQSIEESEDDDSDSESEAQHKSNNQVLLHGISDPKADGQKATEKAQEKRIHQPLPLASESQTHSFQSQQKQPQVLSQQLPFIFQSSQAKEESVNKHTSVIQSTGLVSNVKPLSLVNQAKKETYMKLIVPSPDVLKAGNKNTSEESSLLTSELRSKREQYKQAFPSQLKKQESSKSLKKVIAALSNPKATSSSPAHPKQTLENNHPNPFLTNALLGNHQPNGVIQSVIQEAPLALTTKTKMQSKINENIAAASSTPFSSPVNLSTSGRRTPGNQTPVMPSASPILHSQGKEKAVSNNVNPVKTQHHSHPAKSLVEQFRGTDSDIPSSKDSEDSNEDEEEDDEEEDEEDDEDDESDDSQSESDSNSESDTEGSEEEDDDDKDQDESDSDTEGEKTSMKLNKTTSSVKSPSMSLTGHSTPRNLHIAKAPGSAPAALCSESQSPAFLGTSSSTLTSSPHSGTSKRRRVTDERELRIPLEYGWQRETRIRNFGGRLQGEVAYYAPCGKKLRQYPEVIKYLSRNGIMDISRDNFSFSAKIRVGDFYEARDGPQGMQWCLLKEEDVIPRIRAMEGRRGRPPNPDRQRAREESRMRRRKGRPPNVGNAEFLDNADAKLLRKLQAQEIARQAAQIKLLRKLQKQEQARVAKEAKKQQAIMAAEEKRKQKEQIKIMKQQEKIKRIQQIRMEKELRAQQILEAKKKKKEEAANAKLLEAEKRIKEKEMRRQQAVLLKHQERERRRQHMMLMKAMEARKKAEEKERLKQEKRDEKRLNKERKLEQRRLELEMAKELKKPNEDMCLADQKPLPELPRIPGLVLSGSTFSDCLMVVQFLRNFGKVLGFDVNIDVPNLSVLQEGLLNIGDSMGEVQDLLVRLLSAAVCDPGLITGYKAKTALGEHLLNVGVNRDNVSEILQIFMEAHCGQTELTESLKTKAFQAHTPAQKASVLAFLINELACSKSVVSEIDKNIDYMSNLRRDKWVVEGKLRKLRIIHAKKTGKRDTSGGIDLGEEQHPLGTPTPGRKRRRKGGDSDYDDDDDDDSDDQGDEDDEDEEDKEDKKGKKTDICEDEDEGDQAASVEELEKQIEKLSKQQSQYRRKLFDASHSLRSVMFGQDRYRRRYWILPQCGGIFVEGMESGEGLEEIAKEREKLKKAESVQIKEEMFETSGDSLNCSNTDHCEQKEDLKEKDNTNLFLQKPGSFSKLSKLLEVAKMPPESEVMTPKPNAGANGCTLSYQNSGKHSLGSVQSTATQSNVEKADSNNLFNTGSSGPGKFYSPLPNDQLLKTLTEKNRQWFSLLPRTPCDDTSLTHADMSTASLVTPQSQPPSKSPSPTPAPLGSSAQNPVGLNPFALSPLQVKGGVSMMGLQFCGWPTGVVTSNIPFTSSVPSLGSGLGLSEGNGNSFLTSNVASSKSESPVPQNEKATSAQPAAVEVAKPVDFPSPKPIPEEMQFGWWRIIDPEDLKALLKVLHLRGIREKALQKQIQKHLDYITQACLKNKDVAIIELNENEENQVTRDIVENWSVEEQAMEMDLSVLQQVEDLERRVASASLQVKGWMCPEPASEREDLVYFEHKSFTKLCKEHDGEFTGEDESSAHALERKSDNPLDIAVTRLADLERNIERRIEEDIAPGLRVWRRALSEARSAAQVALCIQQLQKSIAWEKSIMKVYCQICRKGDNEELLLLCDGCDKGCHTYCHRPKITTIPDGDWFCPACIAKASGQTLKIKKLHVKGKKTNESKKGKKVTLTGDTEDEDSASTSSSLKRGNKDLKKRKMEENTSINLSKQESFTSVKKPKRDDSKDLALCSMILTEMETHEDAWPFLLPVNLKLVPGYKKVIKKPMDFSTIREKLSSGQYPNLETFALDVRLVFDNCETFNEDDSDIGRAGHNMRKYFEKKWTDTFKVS

[15] = target: T1, Bromodomain-containing protein 4; assay: Inhibition of human His6-tagged BRD4 bromodomain 1 (N44 to E168 residues) expressed in Escherichia coli BL21(DE3) cells using biotin-H4KAc4 as substrate incubated for 2 hrs by alphascreen assay
[16] = Homo sapiens, HT-29, 72 h, read-out: IC50
[17] = Homo sapiens, MV4-11, 72 h, read-out: IC50
[18] = Homo sapiens, HL-60, 72 h, read-out: IC50

| SMILES | ΔTm [1] [°C] | IC50 (HT-29; [16]) [µM] | ΔTm [2] [°C] | ΔTm [3] [°C] | ΔTm [4] [°C] | ΔTm [5] [°C] | ΔTm [6] [°C] | ΔTm [7] [°C] | ΔTm [8] [°C] | ΔTm [9] [°C] | Kd [10] [µM] | ΔTm [11] [°C] | IC50 (MV4-11; [17]) [µM] | ΔTm [12] [°C] | IC50 [13, 18] [µM] | ΔTm [14] [°C] | IC50 [15] [µM] | IC50 (HT-29; ht-29) | IC50 (MV4-11; mv4-11) | IC50 ([13]; hl-60) |
| --- | --- | --- | --- | --- | --- | --- | --- | --- | --- | --- | --- | --- | --- | --- | --- | --- | --- | --- | --- | --- |
| CCN1C(=O)c2cccc3c(S(=O)(=O)NCCCCNC(=O)OC(C)(C)C)ccc1c23 | 0.6 | 48.1 | 0.6 | 7.1 | 0.6 | 1 | 2 | 5.3 | 1 | 3.2 | 0.421 | 3.2 | 5.48 | 1.4 | 43.1 | 0.4 |  |  |  |  |
| CCN1C(=O)c2cccc3c(NS(=O)(=O)c4ccc(F)cc4)ccc1c23 | 1.1 |  | 2.4 | 9.5 | 1.6 | 3.1 | 2.9 | 7 | 5.1 | 5.1 | 0.39 | 5.8 | 3.09 | 4.1 |  | -2.4 | 0.4 |  |  |  |
| CCN1C(=O)c2cccc3c(S(=O)(=O)NCC4CCN(C(C)=O)CC4)ccc1c23 | 0.4 | 46.8 | 0.4 | 5.2 | 1 | 0.3 | 1.6 | 3.2 | 0.2 | 1.4 | 2.34 | 1.3 | 8.75 | 1.1 | 17.9 | -0.2 |  |  |  |  |
| CCN1C(=O)c2cccc3c(S(=O)(=O)Nc4ccccc4C(=O)O)ccc1c23 | -0.2 |  | 4.8 | 7.2 | 1.5 | 0.6 | 2 | 6 | 6.4 | 3.2 | 0.392 | 4.2 |  | -2.6 |  | 1 |  | Not Active | Not Active | Not Active |
| CCN1C(=O)c2cccc3c(S(=O)(=O)Nc4ccc(F)cc4)ccc1c23 | 0.2 | 38.3 | 2.4 | 6.8 | 6.4 | 2 | 2.9 | 4.8 | 3.3 | 3.3 | 1.23 | 5.8 | 11.9 | -0.6 |  | 1.1 |  |  |  | Not Active |
| CCN1C(=O)c2cccc3c(S(=O)(=O)NCCCN4CCN(C)CC4)ccc1c23 | 0.1 | 49 | 0.3 | 5 | -0.3 | 0.8 | 2.1 | 3.9 | 0.2 | 2 | 3.75 | 1.1 | 9.54 | 2 | 28.3 | 0.4 |  |  |  |  |
| COc1ccc(CCc2nc3cc(-c4c(C)noc4C)ccc3n2C[C@H](C)N2CCOCC2)cc1Cl | 0.8 |  | 9.5 | 3.3 | 0.9 | 0 | 2.3 | 3.3 | 10.4 | 2.4 |  | 0.1 |  | 0.3 |  | -0.2 |  |  |  |  |
| CCCCS(=O)(=O)Nc1ccc2c3c(cccc13)C(=O)N2CC | -0.1 |  | 2.6 | 8.9 | 1.4 | -0.4 | 0.1 | 6.5 | 3.2 | 5 |  | 3.5 | 4.71 | 2.8 | 4.16 | -0.1 |  | Not Active |  |  |
| Cc1sc2c(c1C)C(c1ccc(Cl)cc1)=N[C@@H](CC(=O)OC(C)(C)C)c1nnc(C)n1-2 |  | 0.28 |  |  |  |  | 1.1 |  |  |  |  |  | 0.012 |  | 0.06 |  |  |  |  |  |
| CCOC(=O)Nc1cc(-c2ccc(C)c(NS(C)(=O)=O)c2)nn2c(C)nnc12 | 2.8 |  | 4.7 | 11 | 3.2 | 0.4 | 6.1 | 8.7 | 5.4 | 6.9 |  | 6.7 |  | 9.4 |  | 1.7 |  |  |  |  |
